This is an account of results in ChEMBL document CHEMBL4373672, “A small molecule drug conjugate (SMDC) of DUPA and a duocarmycin built on the solid phase” (Medchemcomm, 2019).

The subject of experiment [1] is DNA. Description: DNA alkylating activity in human SKBR3 cells exhibiting increased cathepsin B activity and reduced GCPII expression assessed as reduction in cell viability incubated for 72 hrs by MTS assay. Type of experiment: functional, cell-based. Conditions: SK-BR-3, 72 h. The essentials:
(§1)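 Cell lines from ECACC, grown in supplier-recommended media with 10% foetal calf serum and 2 mM L-glutamine, kept at 1-9 x 10^5 cells/mL, 37 °C, 5% CO2. Seeded at 3 x 10^4 cells/100 μL and exposed in triplicate to compound at 100 μM down to 0.00001 μM (10-fold steps) for 72 h; final DMSO 1%. Stocks in DMSO made fresh each day. Doxorubicin hydrochloride (10 μM) served as the 100% inhibition value. MTS reagent added for 3 h, absorbance read at 490 nm. Three independent runs on different passages; IC50 from curve fit.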
(In general: Tetrazolium assays rely on reduction of a dye to a coloured formazan, in cell work by metabolically active cells.)

Experiment [2] concerns DNA. The experiment can be described thus: DNA alkylating activity in GCPII negative human PC3 cells exhibiting increased cathepsin B activity assessed as reduction in cell viability incubated for 72 hrs by MTS assay. Type of experiment: functional. Conditions: PC-3, 72 h. The essentials: as §1
Experiment [3] deals with DNA. Description: DNA alkylating activity in GCPII negative human PC3 cells exhibiting increased cathepsin B activity assessed as reduction in cell viability incubated with GCPII binder 2-PMPA for 1 hr followed by incubation with compound for 48 hrs by MTS assay. In kind it is functional. Conditions: PC-3. The essentials: (§2)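 Pre-treatment of cells (3 x 10^4/100 μL) with 10 μM 2-PMPA for 1 h. Compound in DMSO was then added in triplicate at 100 μM to 0.0001 μM (10-fold steps), 48 h at 37 °C, 5% CO2; final DMSO 1%. Doxorubicin hydrochloride defined 100% inhibition. MTS reagent for 3 h, absorbance at 490 nm. Three independent runs on different passages.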

The test system of experiment [4] is DNA. The experiment can be described thus: DNA alkylating activity in human LNCAP cells exhibiting increased cathepsin B activity and overexpressing GCPII assessed as reduction in cell viability incubated with GCPII binder 2-PMPA for 1 hr followed by incubation with compound for 48 hrs by MTS assay. In kind it is functional, cell-based. The essentials:
as §2

For experiment [5], the system named is DNA. Description: DNA alkylating activity in human NCI-H292 cells exhibiting increased cathepsin B activity and overexpressing GCPII assessed as reduction in cell viability incubated for 72 hrs by MTS assay. In kind it is functional, cell-based. As to conditions: NCI-H292, 72 h. The essentials:
as §1

Experiment [6] deals with DNA. The experiment can be described thus: DNA alkylating activity in human A549 cells exhibiting increased cathepsin B activity and overexpressing GCPII assessed as reduction in cell viability incubated for 72 hrs by MTS assay. In kind it is functional, cell-based. Conditions: A549, 72 h. The essentials: as §1
Experiment [7] has as its system DNA. Description: DNA alkylating activity in human LNCAP cells exhibiting increased cathepsin B activity and overexpressing GCPII assessed as reduction in cell viability incubated for 72 hrs by MTS assay. Type of experiment: functional, cell-based. The essentials:
as §1

Experiment [8] has as its system DNA. The experiment can be described thus: DNA alkylating activity in human GCPII negative 16HBE14o cells deficient of cathepsin B activity assessed as reduction in cell viability incubated for 72 hrs by MTS assay. In kind it is functional. The essentials: as §1
The test system of experiment [9] is DNA. The experiment can be described thus: DNA alkylating activity in human SK-MEL-28 cells exhibiting increased cathepsin B activity and overexpressing GCPII assessed as reduction in cell viability incubated for 72 hrs by MTS assay. Type of experiment: functional, cell-based. As to conditions: SK-MEL-28, 72 h. The essentials:
as §1

Experiment [10] has as its system DNA. The experiment can be described thus: DNA alkylating activity in human MCF7 cells exhibiting increased cathepsin B activity and overexpressing GCPII assessed as reduction in cell viability incubated for 72 hrs by MTS assay. In kind it is functional, cell-based. Conditions: MCF7, 72 h. The essentials: as §1

On to `NC(=O)c1cc2c3c(cc(O)c2[nH]1)N(C(=O)c1ccc(N)cc1)CC3CCl` (stereo not given), for which the IC50 in the experiment on DNA [1] was determined as 2.3 nM; in the experiment with DNA [2] it was 4.7 nM; in the experiment with DNA [3], 6.1 nM; in the experiment with DNA [4] it was 25.5 nM; in the experiment on DNA [5] it was 7.3 nM; in the experiment on DNA [6], 36.6 nM. Also, the IC50 in the experiment on DNA [7] worked out at 15.7 nM; in the experiment with DNA [8], 85.4 nM; in the experiment with DNA [9], 22.5 nM; with DNA [10], 181 nM.

What is called IC50 is the concentration that gives 50% inhibition.
